Source: ChEMBL document CHEMBL3792315, “Potent, Selective, and CNS-Penetrant Tetrasubstituted Cyclopropane Class IIa Histone Deacetylase (HDAC) Inhibitors” (ACS Med Chem Lett, 2016)

Key:
[1] = Apparent permeability across apical to basolateral side in MDCK cells expressing MDR1; assay type: ADME, cell-based, Canis lupus familiaris; details: dog
[2] = Volume of distribution at steady state in C57Bl/6 mouse plasma at 5 mg/kg, iv; assay type: ADME, organism-based; details: read-out: Vdss
Procedure, shortened: (§1)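 Fed male C57Bl/6 mice were dosed intravenously, and plasma was sampled to derive half-life, plasma clearance and steady-state volume of distribution. The iv dose differed per compound (5, 1 or 2.5 mg/kg).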

Plasma [3] = test: Dose normalized Cmax in C57Bl/6 mouse plasma at 10 mg/kg, po; assay type: ADME, organism-based; details: in vivo
Procedure, shortened: (§2)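 A single 10 mg/kg oral gavage dose was given to fed male C57Bl/6 mice. Concentrations were measured in plasma, brain and muscle to derive Cmax, Tmax and AUC, with Cmax and AUC normalised to dose.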

[4] = Tmax in C57Bl/6 mouse muscle at 10 mg/kg, po; assay type: ADME, organism-based, Muscle tissue; procedure, shortened: as §2
[5] = Oral bioavailability in C57Bl/6 mouse plasma at 10 mg/kg; assay type: ADME, organism-based
Brain [6] = test: Dose normalized AUC in C57Bl/6 mouse brain at 10 mg/kg, po; assay type: ADME, organism-based; details: in vivo; procedure, shortened: as §2
Muscle tissue [7] = test: Dose normalized AUC in C57Bl/6 mouse muscle at 10 mg/kg, po; assay type: ADME, organism-based; details: in vivo; procedure, shortened: as §2
[8] = Tmax in C57Bl/6 mouse plasma at 10 mg/kg, po; assay type: ADME, organism-based; procedure, shortened: as §2
Brain [9] = test: Dose normalized Cmax in C57Bl/6 mouse brain at 10 mg/kg, po; assay type: ADME, organism-based; details: in vivo; procedure, shortened: as §2
Muscle tissue [10] = test: Dose normalized Cmax in C57Bl/6 mouse muscle at 10 mg/kg, po; assay type: ADME, organism-based; details: in vivo; procedure, shortened: as §2
Plasma [11] = test: Dose normalized AUC in C57Bl/6 mouse plasma at 10 mg/kg, po; assay type: ADME, organism-based; details: in vivo; procedure, shortened: as §2
[12] = Tmax in C57Bl/6 mouse brain at 10 mg/kg, po; assay type: ADME, organism-based; procedure, shortened: as §2
[13] = Volume of distribution at steady state in C57Bl/6 mouse plasma at 1 mg/kg, iv; assay type: ADME, organism-based; details: read-out: Vdss; procedure, shortened: as §1
[14] = Volume of distribution at steady state in C57Bl/6 mouse plasma at 2.5 mg/kg, iv; assay type: ADME, organism-based; details: read-out: Vdss; procedure, shortened: as §1

SMILES: Cc1cnc(-c2ccc([C@@H]3[C@@H](c4ccccc4)[C@@]3(F)C(=O)NO)cc2)nc1
- Papp A→B [1]: 36.9 ×10⁻⁶ cm/s

SMILES: O=C(NO)[C@@H]1[C@H](c2ccccc2)[C@H]1c1ccc(-c2ncc(F)cn2)cc1
- Vd [2]: 4.1 L/kg
- Cmax/dose (Plasma [3]): 97 nM·kg/mg
- Tmax [4]: 30 min
- bioavailability [5]: 100%
- AUC/dose (Brain [6]): 830 nM·kg·h/mg
- AUC/dose (Muscle tissue [7]): 330 nM·kg·h/mg
- Tmax [8]: 30 min
- Cmax/dose (Brain [9]): 570 nM·kg/mg
- Cmax/dose (Muscle tissue [10]): 320 nM·kg/mg
- AUC/dose (Plasma [11]): 110 nM·kg·h/mg
- Tmax [12]: 30 min

SMILES: O=C(NO)[C@]1(F)[C@H](c2ccccc2)[C@H]1c1ccc(-c2ncc(F)cn2)cc1
- Cmax/dose (Plasma [3]): 180 nM·kg/mg
- Tmax [4]: 30 min
- bioavailability [5]: 79%
- Papp A→B [1]: 41.8 ×10⁻⁶ cm/s
- AUC/dose (Brain [6]): 1900 nM·kg·h/mg
- AUC/dose (Muscle tissue [7]): 640 nM·kg·h/mg
- Vd [13]: 5.1 L/kg
- Tmax [8]: 15 min
- Cmax/dose (Brain [9]): 780 nM·kg/mg
- Cmax/dose (Muscle tissue [10]): 290 nM·kg/mg
- AUC/dose (Plasma [11]): 480 nM·kg·h/mg
- Tmax [12]: 30 min

SMILES: O=C(NO)[C@]1(F)[C@H](c2ccccc2)[C@H]1c1ccc(-c2nccc(C(F)(F)F)n2)cc1
- Papp A→B [1]: 7 ×10⁻⁶ cm/s

SMILES: O=C(NO)[C@@H]1[C@H](c2ccccc2)[C@H]1c1ccc(-c2ncc(OC(F)F)cn2)cc1
- Papp A→B [1]: 12.9 ×10⁻⁶ cm/s

SMILES: O=C(NO)[C@]1(F)[C@H](c2ccccc2)[C@H]1c1ccc(-c2ncc(OC(F)F)cn2)cc1
- Cmax/dose (Plasma [3]): 150 nM·kg/mg
- Vd [14]: 10 L/kg
- Tmax [4]: 30 min
- bioavailability [5]: 100%
- Papp A→B [1]: 19.2 ×10⁻⁶ cm/s
- AUC/dose (Brain [6]): 580 nM·kg·h/mg
- AUC/dose (Muscle tissue [7]): 300 nM·kg·h/mg
- Tmax [8]: 15 min
- Cmax/dose (Brain [9]): 120 nM·kg/mg
- Cmax/dose (Muscle tissue [10]): 56 nM·kg/mg
- AUC/dose (Plasma [11]): 660 nM·kg·h/mg
- Tmax [12]: 60 min

SMILES: Cc1cnc(-c2ccc([C@@H]3[C@@H](c4ccccc4)[C@@]3(C)C(=O)NO)cc2)nc1
- Papp A→B [1]: 39.1 ×10⁻⁶ cm/s

SMILES: O=C(NO)[C@]1(F)[C@H](c2ccccc2)[C@H]1c1ccc(-c2cnco2)cc1
- Papp A→B [1]: 48.7 ×10⁻⁶ cm/s

SMILES: Cc1cnc(-c2ccc([C@H]3[C@H](C(=O)NO)[C@@H]3c3ccccc3)cc2)nc1
- Papp A→B [1]: 37.5 ×10⁻⁶ cm/s

SMILES: O=C(NO)[C@@H]1[C@H](c2ccccc2)[C@H]1c1ccc(-c2ncc(Cl)cn2)cc1
- Papp A→B [1]: 38 ×10⁻⁶ cm/s

SMILES: O=C(NO)[C@]1(F)[C@H](c2ccccc2)[C@H]1c1ccc(-c2ncc(Cl)cn2)cc1
- Papp A→B [1]: < 1 ×10⁻⁶ cm/s

SMILES: O=C(NO)[C@@H]1[C@H](c2ccccc2)[C@H]1c1ccc(-c2nccc(C(F)(F)F)n2)cc1
- Papp A→B [1]: 11.4 ×10⁻⁶ cm/s
